Assay results from ChEMBL document CHEMBL3351258, “An amidation/cyclization approach to the synthesis of N-hydroxyquinolinones and their biological evaluation as potential anti-plasmodial, anti-bacterial, and iron(II)-chelating agents” (Bioorg Med Chem Lett, 2015).
In brackets after ≈: the same amount, converted by molar mass. Activity calls are given as the source filed them. The rule behind the calls is not given here.

Experiments:
Plasmodium falciparum [1] = assay: Antiplasmodial activity against Plasmodium falciparum 3D7 incubated for 36 to 42 hrs by Giemsa staining method; format: functional, organism-based
Method in brief: (§1)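 In vitro maturation assay on the chloroquine-sensitive P. falciparum 3D7 strain.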

Staphylococcus aureus [2] = assay: Antibacterial activity against Staphylococcus aureus ATCC 25923 incubated for 18 to 24 hrs followed by addition incubation for 18 to 24 hrs on MHA plates; format: functional
Method in brief: (§2)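 Read-out is the minimum bactericidal concentration (MBC), determined separately against Escherichia coli and Staphylococcus aureus.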

Escherichia coli [3] = assay: Antibacterial activity against Escherichia coli ATCC 25922 up to 1024 ug/ml incubated for 18 to 24 hrs followed by addition incubation for 18 to 24 hrs on MHA plates; format: functional, organism-based; method in brief: as §2
Escherichia coli [4] = assay: Antibacterial activity against Escherichia coli ATCC 25922 incubated for 18 to 24 hrs followed by addition incubation for 18 to 24 hrs on MHA plates; format: functional; method in brief: as §2
Staphylococcus aureus [5] = assay: Antibacterial activity against Staphylococcus aureus ATCC 25923 up to 1024 ug/ml incubated for 18 to 24 hrs followed by addition incubation for 18 to 24 hrs on MHA plates; format: functional, organism-based; method in brief: as §2
Plasmodium falciparum [6] = assay: Antiplasmodial activity against Plasmodium falciparum 3D7 up to 5092 ug/ml incubated for 36 to 42 hrs by Giemsa staining method; format: functional, organism-based; conditions: in the assay text read “5092 ng/ml” for “5092 ug/ml”; method in brief: as §1
[7] = Iron chelation activity assessed as drug level causing 50% iron chelation at 20 to 500 ug/ml using FeCl2 and ferrozine; format: physicochemical; conditions: for EC50: read-out: Activity
Method in brief: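 The value is the concentration giving 50% chelation ability (50% CA), reported in mM.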

[8] = Iron chelation activity at 500 ug/ml using FeCl2 and ferrozine; format: physicochemical
[9] = Plasmodium falciparum, 3D7, read-out: IC50

| Compound | IC50 (Plasmodium falciparum [1]; [9]) [µM] | IC50 (Plasmodium falciparum [1]) | EC50 [7] [µM] | Activity [7] | Activity [8] | MBC (Staphylococcus aureus [2]) | Activity (Escherichia coli [3]) | MBC (Escherichia coli [4]) | Activity (Staphylococcus aureus [5]) | Activity (Plasmodium falciparum [6]) |
| --- | --- | --- | --- | --- | --- | --- | --- | --- | --- | --- |
| O=c1c(-c2ccccc2)c(O)c2ccccc2n1O |  | Not Active |  |  |  | inactive |  | 4 mM (≈ 1010 µg/mL) | inactive | inactive |
| O=c1c(-c2ccc3ccccc3c2)c(O)c2ccccc2n1O |  | Not Active |  |  |  | inactive | inactive | inactive | inactive | inactive |
| O=c1c(-c2ccccc2C(F)(F)F)cc2ccccc2n1O | 5.9 |  |  |  |  | 3.4 mM (≈ 1040 µg/mL) | inactive | inactive |  |  |
| O=c1c(-c2ccccc2)cc2ccccc2n1O | 14 |  |  |  |  | inactive | inactive | inactive | inactive |  |
| COc1ccccc1-c1cc2ccccc2n(O)c1=O | 7.6 |  |  |  |  | 3.8 mM (≈ 1020 µg/mL) |  | 1.9 mM (≈ 508 µg/mL) |  |  |
| Cc1ccccc1-c1c(O)c2ccccc2n(O)c1=O |  | Not Active |  |  |  | inactive | inactive | inactive | inactive | inactive |
| O=c1c(-c2cccc3ccccc23)c(O)c2ccccc2n1O |  | Not Active | 280 |  |  | 1.7 mM (≈ 516 µg/mL) | inactive | inactive |  | inactive |
| Cc1ccccc1-c1cc2c(F)cccc2n(O)c1=O | 5 |  | 280 |  |  | inactive | inactive | inactive | inactive |  |
| COc1ccccc1-c1c(O)c2ccccc2n(O)c1=O |  | Not Active |  |  |  | inactive | inactive | inactive | inactive | inactive |
| COc1cc2cc(-c3ccccc3C)c(=O)n(O)c2cc1OC | 5.5 |  |  |  |  | inactive | inactive | inactive | inactive |  |
| O=c1[nH]c2ccccc2cc1-c1cccc2ccccc12 |  | Not Active |  | Not Active | Not Active | inactive | inactive | inactive | inactive | inactive |
| COc1cc2cc(-c3cccc4ccccc34)c(=O)n(O)c2cc1OC | 5 |  |  |  |  | inactive | inactive | inactive | inactive |  |
| O=c1c(-c2ccccc2C(F)(F)F)c(O)c2ccccc2n1O |  | Not Active |  |  |  | inactive | inactive | inactive | inactive | inactive |

Continued, in another order:

| IC50 (Plasmodium falciparum [1]; [9]) [µM] | IC50 (Plasmodium falciparum [1]) | EC50 [7] [µM] | Activity [7] | Activity [8] | Compound | MBC (Staphylococcus aureus [2]) | Activity (Escherichia coli [3]) | MBC (Escherichia coli [4]) | Activity (Staphylococcus aureus [5]) | Activity (Plasmodium falciparum [6]) |
| --- | --- | --- | --- | --- | --- | --- | --- | --- | --- | --- |
| 1.9 |  |  |  |  | O=c1c(-c2cccc3ccccc23)cc2c3c(ccc2n1O)OCO3 | 3.1 mM (≈ 1030 µg/mL) | inactive | inactive |  |  |
| 4.2 |  |  |  |  | O=c1c(-c2cccc3ccccc23)cc2cc3c(cc2n1O)OCO3 | inactive | inactive | inactive | inactive |  |
| 3.6 |  |  |  |  | Cc1ccccc1-c1cc2c3c(ccc2n(O)c1=O)OCO3 | inactive | inactive | inactive | inactive |  |
| 4.8 |  | 290 |  |  | Cc1ccccc1-c1cc2cc(F)ccc2n(O)c1=O | inactive | inactive | inactive | inactive |  |
| 3 |  |  |  |  | Cc1ccccc1-c1cc2ccccc2n(O)c1=O | 4.1 mM (≈ 1030 µg/mL) | inactive | inactive |  |  |
| 1.3 |  | 280 |  |  | COc1ccc2c(c1)cc(-c1ccccc1C)c(=O)n2O | 3.6 mM (≈ 1010 µg/mL) | inactive | inactive |  |  |
| 2.6 |  |  |  |  | O=c1c(-c2cccc3ccccc23)cc2ccccc2n1O | inactive | inactive | inactive | inactive |  |
| 2.9 |  |  |  |  | O=c1c(-c2ccc3ccccc3c2)cc2ccccc2n1O | 3.6 mM (≈ 1030 µg/mL) | inactive | inactive |  |  |
| 4.6 |  |  |  |  | Cc1ccccc1-c1cc2cc3c(cc2n(O)c1=O)OCO3 | inactive | inactive | inactive | inactive |  |
| 3.5 |  |  |  |  | Cc1ccccc1-c1cc2cc(O)ccc2n(O)c1=O | 3.8 mM (≈ 1020 µg/mL) |  | 1.9 mM (≈ 508 µg/mL) |  |  |
| 2.5 |  |  |  |  | O=c1c(-c2cccc3ccccc23)cc2cc(O)ccc2n1O | inactive |  | 3.4 mM (≈ 1030 µg/mL) | inactive |  |
| 1.3 |  | 250 |  |  | COc1ccc2c(c1)cc(-c1cccc3ccccc13)c(=O)n2O | inactive | inactive | inactive | inactive |  |
| 1.1 |  | 240 |  |  | O=c1c(-c2cccc3ccccc23)cc2cc(F)ccc2n1O | inactive | inactive | inactive | inactive |  |
| 0.8 |  |  |  |  | C=C[C@]1(C)C[C@H](C)C[C@H](C)[C@H]1c1c(O)ccn(O)c1=O |  |  |  |  |  |
| 1.4 |  | 240 |  |  | O=c1c(-c2cccc3ccccc23)cc2c(F)cccc2n1O | inactive | inactive | inactive | inactive |  |
